Converted amounts (≈) assume the structure as drawn.
How the values were obtained:
[1] = Inhibition of Staphylococcus aureus topoisomerase assessed as reduction in relaxation of supercoiled pNO1 DNA measured after 30 mins by fluorescence assay
How it was run: (§1)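 Enzyme run per an earlier-reported procedure; IC50 fitted from seven inhibitor concentrations, mean of three independent measurements.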

Staphylococcus aureus [2] = assay: Antibacterial activity against Staphylococcus aureus ATCC 29213 assessed as inhibition of bacterial growth by CLSI protocol based broth microdilution assay; format: functional
Staphylococcus aureus [3] = assay: Antibacterial activity against methicillin-resistant Staphylococcus aureus ATCC 43300 assessed as inhibition of bacterial growth by CLSI protocol based broth microdilution assay; format: functional
How it was run: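 Minimum inhibitory concentration by standard serial broth microdilution following CLSI guidelines. Medium was MHBII broth (22 g/L powder: beef extract, casein acid hydrolysate, starch), with MHBII agar (14 g agar per L broth). Where noted, assayed without and with efflux pump substrate phenylalanine-arginine β-naphthylamide (PAβN).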

Enterococcus faecalis = assay: Antibacterial activity against Enterococcus faecalis ATCC 29212 assessed as inhibition of bacterial growth by CLSI protocol based broth microdilution assay; format: functional
Acinetobacter baumannii = assay: Antibacterial activity against Acinetobacter baumannii ATCC 17978 assessed as inhibition of bacterial growth by CLSI protocol based broth microdilution assay; format: functional
Pseudomonas aeruginosa = assay: Antibacterial activity against Pseudomonas aeruginosa ATCC 27853 assessed as inhibition of bacterial growth by CLSI protocol based broth microdilution assay; format: functional
Klebsiella pneumoniae = assay: Antibacterial activity against Klebsiella pneumoniae ATCC 10031 assessed as inhibition of bacterial growth by CLSI protocol based broth microdilution assay; format: functional
DNA gyrase [4] = biological target: DNA gyrase (Staphylococcus aureus, UniProt P0A0K8+P20831); assay: Inhibition of Staphylococcus aureus DNA gyrase assessed reduction in supercoiling of relaxed pNO1 DNA measured after 30 mins by fluorescence assay
[5] = Inhibition of Escherichia coli topoisomerase assessed as reduction in relaxation of supercoiled pNO1 DNA measured after 30 mins by fluorescence assay; how it was run: as §1
DNA gyrase [6] = biological target: DNA gyrase (Escherichia coli, UniProt P0AES4+P0AES6); assay: Inhibition of Escherichia coli DNA gyrase assessed as reduction in supercoiling of relaxed pNO1 DNA measured after 30 mins by fluorescence assay
Escherichia coli = assay: Antibacterial activity against Escherichia coli ATCC 25922 assessed as inhibition of bacterial growth by CLSI protocol based broth microdilution assay; format: functional

SMILES | IC50 [1] | IC50 (DNA gyrase [4]) | IC50 [5] | MIC (Staphylococcus aureus [2]) | MIC (Staphylococcus aureus [3]) | MIC (Enterococcus faecalis) | MIC (Acinetobacter baumannii) | MIC (Pseudomonas aeruginosa) | MIC (Klebsiella pneumoniae) | IC50 (DNA gyrase [6]) | MIC (Escherichia coli)
Cc1[nH]c(C(=O)Nc2nc3c(OCc4cccc(F)c4)cc(C(=O)O)cc3s2)c(Cl)c1Cl | < 10 nM | < 10 nM |  | 0.0625 µg/mL (≈ 0.126 µM) | 0.0625 µg/mL (≈ 0.126 µM) | 0.001 µg/mL (≈ 0.00202 µM) | 2 µg/mL (≈ 4.05 µM) | 64 µg/mL (≈ 129 µM) | > 64 µg/mL |  | 
Cc1[nH]c(C(=O)Nc2nc3ccc(C(=O)NO)cc3s2)c(Cl)c1Cl | > 1000 nM | 720 nM | > 1000 nM | 64 µg/mL (≈ 166 µM) | 32 µg/mL (≈ 83.1 µM) | 0.5 µg/mL (≈ 1.3 µM) | > 64 µg/mL | > 64 µg/mL | > 64 µg/mL |  | > 64 µg/mL
COc1cc(C(=O)O)cc2sc(NC(=O)c3[nH]c(C)c(Cl)c3Cl)nc12 | 390 nM | 44 nM | 160 nM | 2 µg/mL (≈ 5 µM) | 0.5 µg/mL (≈ 1.25 µM) | 0.25 µg/mL (≈ 0.625 µM) | 16 µg/mL (≈ 40 µM) | 64 µg/mL (≈ 160 µM) | 2 µg/mL (≈ 5 µM) | < 10 nM | 64 µg/mL (≈ 160 µM)
Cc1[nH]c(C(=O)Nc2nc3c(OCc4ccccc4)cc(C(=O)NCC#N)cc3s2)c(Cl)c1Cl | > 1000 nM | 180 nM | > 1000 nM | 4 µg/mL (≈ 7.78 µM) | 4 µg/mL (≈ 7.78 µM) | 16 µg/mL (≈ 31.1 µM) | > 64 µg/mL | > 64 µg/mL | > 64 µg/mL | < 10 nM | > 64 µg/mL
Cc1[nH]c(C(=O)Nc2nc3c(F)cc(C(=O)O)cc3s2)c(Cl)c1Cl | 240 nM | 17 nM | 200 nM | 0.5 µg/mL (≈ 1.29 µM) | 0.0625 µg/mL (≈ 0.161 µM) | 0.0625 µg/mL (≈ 0.161 µM) | 8 µg/mL (≈ 20.6 µM) | 64 µg/mL (≈ 165 µM) | 4 µg/mL (≈ 10.3 µM) | < 10 nM | 16 µg/mL (≈ 41.2 µM)
Cc1[nH]c(C(=O)Nc2nc3ccc(C(=O)O)cc3s2)c(Cl)c1Br | 61 nM | 24 nM | 220 nM | 0.125 µg/mL (≈ 0.301 µM) | 2 µg/mL (≈ 4.82 µM) | 0.0625 µg/mL (≈ 0.151 µM) | 4 µg/mL (≈ 9.65 µM) | 8 µg/mL (≈ 19.3 µM) | 2 µg/mL (≈ 4.82 µM) | < 10 nM | > 64 µg/mL
Cc1[nH]c(C(=O)N(c2nc3ccc(C(=O)O)cc3s2)C2CC2)c(Cl)c1Cl | > 1000 nM | > 1000 nM | > 1000 nM | 2 µg/mL (≈ 4.87 µM) | 2 µg/mL (≈ 4.87 µM) | 0.25 µg/mL (≈ 0.609 µM) | > 64 µg/mL | > 64 µg/mL | 64 µg/mL (≈ 156 µM) |  | > 64 µg/mL
O=C(O)c1ccc2nc(NC(=O)c3cc(Cl)c(Cl)[nH]3)sc2c1 | > 1000 nM | 500 nM | 280 nM |  |  |  |  |  |  |  | 
O=C(O)c1ccc2nc(NC(=O)c3cc(Br)c(Br)[nH]3)sc2c1 | 300 nM | > 1000 nM | > 1000 nM |  |  |  |  |  |  |  | 
Cc1[nH]c(C(=O)Nc2nc3ccc(C(=O)O)cc3s2)c(Cl)c1Cl | 66 nM |  | 500 nM | 1 µg/mL (≈ 2.7 µM) | 0.125 µg/mL (≈ 0.338 µM) | 0.125 µg/mL (≈ 0.338 µM) | 4 µg/mL (≈ 10.8 µM) | 8 µg/mL (≈ 21.6 µM) | 1 µg/mL (≈ 2.7 µM) |  | 4 µg/mL (≈ 10.8 µM)
Cc1[nH]c(C(=O)Nc2nc3ccc(C#N)cc3s2)c(Cl)c1Cl | > 1000 nM | > 1000 nM | > 1000 nM |  |  |  |  |  |  | > 1000 nM | 
Cc1[nH]c(C(=O)Nc2nc3c(O)cc(C(=O)O)cc3s2)c(Cl)c1Cl | 120 nM | 22 nM | 130 nM | 16 µg/mL (≈ 41.4 µM) | 4 µg/mL (≈ 10.4 µM) | 2 µg/mL (≈ 5.18 µM) | > 64 µg/mL | > 64 µg/mL | 4 µg/mL (≈ 10.4 µM) | < 10 nM | > 64 µg/mL
CCN(C(=O)c1[nH]c(C)c(Cl)c1Cl)c1nc2ccc(C(=O)O)cc2s1 | 230 nM | 32 nM | > 1000 nM | 0.125 µg/mL (≈ 0.314 µM) | 8 µg/mL (≈ 20.1 µM) | 0.125 µg/mL (≈ 0.314 µM) | 16 µg/mL (≈ 40.2 µM) | > 64 µg/mL | 16 µg/mL (≈ 40.2 µM) | < 10 nM | 32 µg/mL (≈ 80.3 µM)
O=C(NO)c1ccc2nc(NC(=O)c3cc(Br)c(Br)[nH]3)sc2c1 | > 1000 nM | > 1000 nM | > 1000 nM |  |  |  |  |  |  |  | 
Cc1[nH]c(C(=O)Nc2nc3ccc(C(=O)NCCC(=O)O)cc3s2)c(Cl)c1Cl | 40 nM | 71 nM | 210 nM | 32 µg/mL (≈ 72.5 µM) | 8 µg/mL (≈ 18.1 µM) | 2 µg/mL (≈ 4.53 µM) | > 64 µg/mL | > 64 µg/mL | 8 µg/mL (≈ 18.1 µM) | < 10 nM | > 64 µg/mL
Cc1[nH]c(C(=O)Nc2nc3ccc(-c4nnn[nH]4)cc3s2)c(Cl)c1Cl | 270 nM | 25 nM | 660 nM | 16 µg/mL (≈ 40.6 µM) | 16 µg/mL (≈ 40.6 µM) | 1 µg/mL (≈ 2.54 µM) | > 64 µg/mL | > 64 µg/mL | 16 µg/mL (≈ 40.6 µM) | < 10 nM | > 64 µg/mL
Cc1[nH]c(C(=O)Nc2nc3c(OCc4ccccc4)cc(-c4nnn[nH]4)cc3s2)c(Cl)c1Cl | 89 nM | 26 nM |  | 4 µg/mL (≈ 7.99 µM) | 4 µg/mL (≈ 7.99 µM) | 0.125 µg/mL (≈ 0.25 µM) | > 64 µg/mL | > 64 µg/mL | > 64 µg/mL |  | > 64 µg/mL
Cc1[nH]c(C(=O)Nc2nc3c(OCc4cccs4)cc(C(=O)O)cc3s2)c(Cl)c1Cl | 88 nM | < 10 nM | 300 nM | 0.0625 µg/mL (≈ 0.13 µM) | 0.5 µg/mL (≈ 1.04 µM) | 0.0163 µg/mL (≈ 0.0338 µM) | 1 µg/mL (≈ 2.07 µM) | 4 µg/mL (≈ 8.29 µM) | 4 µg/mL (≈ 8.29 µM) | < 10 nM | 8 µg/mL (≈ 16.6 µM)
Cc1[nH]c(C(=O)Nc2nc3cc(O)c(C(=O)O)cc3s2)c(Cl)c1Cl | 46 nM | 61 nM | 95 nM | 16 µg/mL (≈ 41.4 µM) | 4 µg/mL (≈ 10.4 µM) | 1 µg/mL (≈ 2.59 µM) | > 64 µg/mL | > 64 µg/mL | 8 µg/mL (≈ 20.7 µM) | < 10 nM | > 64 µg/mL
Cc1[nH]c(C(=O)Nc2nc3c(OCc4ccccc4)cc(C(=O)O)cc3s2)c(Cl)c1Cl | 68 nM |  |  | 0.5 µg/mL (≈ 1.05 µM) | 0.0625 µg/mL (≈ 0.131 µM) | < 0.0212 µg/mL | 2 µg/mL (≈ 4.2 µM) | 2 µg/mL (≈ 4.2 µM) | 1 µg/mL (≈ 2.1 µM) |  | 16 µg/mL (≈ 33.6 µM)
Cc1[nH]c(C(=O)N(c2nc3ccc(C(=O)O)cc3s2)C(C)C)c(Cl)c1Cl | > 1000 nM | > 1000 nM | > 1000 nM |  |  |  |  |  |  |  | 
O=C(O)c1cc(O)c2nc(NC(=O)c3cc(Br)c(Br)[nH]3)sc2c1 | 240 nM | 170 nM | 180 nM |  |  |  |  |  |  |  | 

Further lines, with some results ahead:

IC50 [1] | IC50 (DNA gyrase [4]) | IC50 [5] | SMILES | MIC (Staphylococcus aureus [2]) | MIC (Staphylococcus aureus [3]) | MIC (Enterococcus faecalis) | MIC (Acinetobacter baumannii) | MIC (Pseudomonas aeruginosa) | MIC (Klebsiella pneumoniae) | IC50 (DNA gyrase [6]) | MIC (Escherichia coli)
13 nM | < 10 nM | 170 nM | Cc1[nH]c(C(=O)Nc2nc3c(OCc4cccc(C(=O)O)c4)cc(C(=O)O)cc3s2)c(Cl)c1Cl |  |  |  |  |  |  | < 10 nM | 
> 1000 nM | > 1000 nM | > 1000 nM | Cc1[nH]c(C(=O)Nc2nc3cc(C(=O)O)ccc3s2)c(Cl)c1Cl |  |  |  |  |  |  |  | 
520 nM | 100 nM | > 1000 nM | Cc1[nH]c(C(=O)Nc2nc3c(OCCN4CCOCC4)cc(C(=O)NCC#N)cc3s2)c(Cl)c1Cl |  |  |  |  |  |  | < 10 nM | 
> 1000 nM | > 1000 nM | > 1000 nM | COc1ccc2nc(NC(=O)c3[nH]c(C)c(Cl)c3Cl)sc2c1 |  |  |  |  |  |  | > 1000 nM | 
> 1000 nM | > 1000 nM | > 1000 nM | Cc1[nH]c(C(=O)Nc2nc3c(OCc4ccccc4)cc(C#N)cc3s2)c(Cl)c1Cl |  |  |  |  |  |  | > 1000 nM | 
160 nM | 48 nM | > 1000 nM | Cc1[nH]c(C(=O)Nc2nc3c(OCCN)cc(C(=O)O)cc3s2)c(Cl)c1Cl |  |  |  |  |  |  | < 10 nM | 
66 nM | 17 nM | 220 nM | Cc1[nH]c(C(=O)Nc2nc3c(OCCN4CCOCC4)cc(C(=O)O)cc3s2)c(Cl)c1Cl |  |  |  |  |  |  | < 10 nM | 
> 1000 nM | > 1000 nM | > 1000 nM | Cc1[nH]c(C(=O)Nc2nc3c(OCc4ccccc4)cc(C(N)=O)cc3s2)c(Cl)c1Cl |  |  |  |  |  |  |  | 
12 nM | < 10 nM | 260 nM | Cc1[nH]c(C(=O)Nc2nc3c(OCc4ccc(C(=O)O)cc4)cc(C(=O)O)cc3s2)c(Cl)c1Cl |  |  |  |  |  |  | < 10 nM | 
320 nM | 59 nM | 490 nM | Cc1[nH]c(C(=O)Nc2nc3ccc(C(N)=O)cc3s2)c(Cl)c1Cl |  |  |  |  |  |  |  | 
> 1000 nM | 310 nM | > 1000 nM | Cc1[nH]c(C(=O)Nc2nc3ccc(C(=O)NCC#N)cc3s2)c(Cl)c1Cl |  |  |  |  |  |  |  | 

Source: ChEMBL document CHEMBL4813947, “New dual ATP-competitive inhibitors of bacterial DNA gyrase and topoisomerase IV active against ESKAPE pathogens” (Eur J Med Chem, 2021)
